Measurements as given in ChEMBL document CHEMBL5653631, “A Potent and Selective ULK1 Inhibitor Suppresses Autophagy and Sensitizes Cancer Cells to Nutrient Stress” (iScience, 2018).

Legend:
[1] = target: Serine/threonine-protein kinase 38-like (Homo sapiens) (UniProt Q9Y2H1); assay: Inhibition of human recombinant NDR2 at 40 nM related to control ULK1
[2] = target: Tyrosine-protein kinase Fes/Fps (Homo sapiens) (UniProt P07332); assay: Inhibition of human recombinant FES at 40 nM related to control ULK1
[3] = target: T1, Serine/threonine-protein kinase Sgk1 (Homo sapiens) (UniProt O00141); assay: Inhibition of human recombinant SGK1 at 40 nM related to control ULK1
T1 sequence (whole entry): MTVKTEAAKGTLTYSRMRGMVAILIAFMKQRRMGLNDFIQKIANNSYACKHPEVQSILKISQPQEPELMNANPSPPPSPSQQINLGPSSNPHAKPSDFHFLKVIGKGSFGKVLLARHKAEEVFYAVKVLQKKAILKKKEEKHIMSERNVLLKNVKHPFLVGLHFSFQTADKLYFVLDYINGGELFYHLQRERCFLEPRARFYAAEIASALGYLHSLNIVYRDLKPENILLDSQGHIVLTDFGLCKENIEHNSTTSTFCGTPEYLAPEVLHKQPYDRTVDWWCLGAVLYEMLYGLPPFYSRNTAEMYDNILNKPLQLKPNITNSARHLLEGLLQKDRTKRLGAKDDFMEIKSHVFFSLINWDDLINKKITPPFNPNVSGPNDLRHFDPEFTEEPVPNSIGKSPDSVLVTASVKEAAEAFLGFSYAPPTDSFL

[4] = target: Ephrin type-A receptor 7 (Homo sapiens) (UniProt Q15375); assay: Inhibition of human recombinant EphA7 at 15 nM in presence of ATP by radiometric assay relative to control
[5] = target: T2, Serine/threonine-protein kinase A-Raf (Homo sapiens) (UniProt P10398); assay: Inhibition of human recombinant ARAF at 15 nM in presence of ATP by radiometric assay relative to control
T2 sequence (whole entry): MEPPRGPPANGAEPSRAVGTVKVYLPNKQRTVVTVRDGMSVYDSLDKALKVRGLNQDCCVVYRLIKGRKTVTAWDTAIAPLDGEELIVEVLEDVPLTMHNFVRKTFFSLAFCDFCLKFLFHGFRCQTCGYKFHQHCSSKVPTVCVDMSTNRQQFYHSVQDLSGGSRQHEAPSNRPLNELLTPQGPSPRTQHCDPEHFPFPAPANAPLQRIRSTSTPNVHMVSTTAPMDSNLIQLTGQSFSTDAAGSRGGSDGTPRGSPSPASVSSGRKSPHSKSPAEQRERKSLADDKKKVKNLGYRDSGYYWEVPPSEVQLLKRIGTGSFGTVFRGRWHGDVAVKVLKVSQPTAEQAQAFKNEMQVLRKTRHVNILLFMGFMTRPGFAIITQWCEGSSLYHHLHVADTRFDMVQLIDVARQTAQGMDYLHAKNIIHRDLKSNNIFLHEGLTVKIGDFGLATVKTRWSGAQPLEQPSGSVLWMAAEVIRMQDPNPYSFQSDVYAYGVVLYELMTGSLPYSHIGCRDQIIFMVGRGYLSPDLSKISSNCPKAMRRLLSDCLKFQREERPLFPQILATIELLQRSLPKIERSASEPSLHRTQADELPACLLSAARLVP
Outline: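 Panel of 327 recombinant human kinases, each assayed in vitro by radiometric activity assay in duplicate at a single inhibitor concentration per compound, chosen with reference to its ULK1 inhibition. Activity remaining was expressed as percent of vehicle control, and percent inhibition was calculated as 100 minus percent activity remaining.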

[6] = target: Dual specificity mitogen-activated protein kinase kinase 1 (Homo sapiens) (UniProt Q02750); assay: Inhibition of human recombinant MAP2K1 at 15 nM in presence of ATP by radiometric assay relative to control
[7] = target: MAP kinase-activated protein kinase 3 (Homo sapiens) (UniProt Q16644); assay: Inhibition of human recombinant MAPKAPK3 at 15 nM related to control ULK1
[8] = target: Tyrosine-protein kinase FRK (Homo sapiens) (UniProt P42685); assay: Inhibition of human recombinant FRK at 15 nM in presence of ATP by radiometric assay relative to control
[9] = target: Macrophage colony-stimulating factor 1 receptor (Homo sapiens) (UniProt P07333); assay: Inhibition of human recombinant FMS at 15 nM related to control ULK1
[10] = target: T3, cGMP-dependent protein kinase 2 (Homo sapiens) (UniProt Q13237); assay: Inhibition of human recombinant PKG2 at 15 nM related to control ULK1
T3 sequence (whole entry): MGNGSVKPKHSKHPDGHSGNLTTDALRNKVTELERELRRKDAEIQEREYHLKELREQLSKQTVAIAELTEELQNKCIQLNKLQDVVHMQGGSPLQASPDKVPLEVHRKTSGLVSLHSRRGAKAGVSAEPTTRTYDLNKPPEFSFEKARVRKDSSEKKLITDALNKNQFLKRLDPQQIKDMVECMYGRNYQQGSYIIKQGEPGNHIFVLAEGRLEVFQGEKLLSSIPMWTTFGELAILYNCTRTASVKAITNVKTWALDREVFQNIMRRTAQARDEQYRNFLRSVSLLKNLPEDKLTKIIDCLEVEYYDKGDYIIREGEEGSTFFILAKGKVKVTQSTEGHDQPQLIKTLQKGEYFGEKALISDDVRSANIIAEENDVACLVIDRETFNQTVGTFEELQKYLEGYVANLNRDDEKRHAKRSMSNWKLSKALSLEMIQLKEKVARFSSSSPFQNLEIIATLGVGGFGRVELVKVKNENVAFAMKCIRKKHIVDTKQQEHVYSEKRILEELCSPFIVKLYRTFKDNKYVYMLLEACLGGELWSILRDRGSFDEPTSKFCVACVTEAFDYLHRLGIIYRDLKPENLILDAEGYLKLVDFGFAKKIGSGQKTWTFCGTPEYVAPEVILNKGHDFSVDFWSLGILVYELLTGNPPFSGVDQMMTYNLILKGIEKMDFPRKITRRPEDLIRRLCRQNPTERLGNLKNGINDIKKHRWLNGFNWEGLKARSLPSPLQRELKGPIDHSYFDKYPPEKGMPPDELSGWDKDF

[11] = target: Mitogen-activated protein kinase 11 (Homo sapiens) (UniProt Q15759); assay: Inhibition of human recombinant p38beta at 15 nM related to control ULK1
[12] = target: Serine/threonine-protein kinase VRK2 (Homo sapiens) (UniProt Q86Y07); assay: Inhibition of human recombinant VRK2 at 500 nM related to control ULK1
Homo sapiens = species on record: Homo sapiens; assay: Inhibition of human recombinant p70S6K at 500 nM in presence of ATP by radiometric assay relative to control
[13] = target: Serine/threonine-protein kinase MRCK beta (Homo sapiens) (UniProt Q9Y5S2); assay: Inhibition of human recombinant MRCKb at 500 nM related to control ULK1
[14] = target: Cyclin-dependent kinase 9 (Homo sapiens) (UniProt P50750); assay: Inhibition of human recombinant CDK9 at 500 nM in presence of ATP by radiometric assay relative to control
Sequence of Cyclin-dependent kinase 9 (Homo sapiens) (P50750 whole entry): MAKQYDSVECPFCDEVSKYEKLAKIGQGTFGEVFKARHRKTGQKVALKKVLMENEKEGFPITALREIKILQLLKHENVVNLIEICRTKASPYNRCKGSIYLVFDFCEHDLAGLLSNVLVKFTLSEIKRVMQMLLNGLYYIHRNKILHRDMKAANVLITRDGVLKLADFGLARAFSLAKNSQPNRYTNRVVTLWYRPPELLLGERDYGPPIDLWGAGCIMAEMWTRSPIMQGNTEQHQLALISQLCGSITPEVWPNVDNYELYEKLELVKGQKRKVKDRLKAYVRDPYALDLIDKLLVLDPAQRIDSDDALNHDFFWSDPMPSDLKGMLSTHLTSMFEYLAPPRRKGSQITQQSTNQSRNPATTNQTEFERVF

Sequence of Mitogen-activated protein kinase 11 (Homo sapiens) (Q15759 whole entry): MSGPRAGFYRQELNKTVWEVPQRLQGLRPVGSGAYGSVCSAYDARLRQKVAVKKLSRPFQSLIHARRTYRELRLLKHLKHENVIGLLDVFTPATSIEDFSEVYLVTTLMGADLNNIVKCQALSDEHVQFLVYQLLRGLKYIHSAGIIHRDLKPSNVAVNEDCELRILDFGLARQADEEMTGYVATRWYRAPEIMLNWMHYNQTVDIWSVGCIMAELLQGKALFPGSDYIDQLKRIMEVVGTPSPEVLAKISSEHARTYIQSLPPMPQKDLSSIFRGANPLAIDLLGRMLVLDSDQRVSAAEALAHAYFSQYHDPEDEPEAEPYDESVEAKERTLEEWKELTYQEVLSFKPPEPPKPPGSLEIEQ
Sequence of MAP kinase-activated protein kinase 3 (Homo sapiens) (Q16644 whole entry, looked up): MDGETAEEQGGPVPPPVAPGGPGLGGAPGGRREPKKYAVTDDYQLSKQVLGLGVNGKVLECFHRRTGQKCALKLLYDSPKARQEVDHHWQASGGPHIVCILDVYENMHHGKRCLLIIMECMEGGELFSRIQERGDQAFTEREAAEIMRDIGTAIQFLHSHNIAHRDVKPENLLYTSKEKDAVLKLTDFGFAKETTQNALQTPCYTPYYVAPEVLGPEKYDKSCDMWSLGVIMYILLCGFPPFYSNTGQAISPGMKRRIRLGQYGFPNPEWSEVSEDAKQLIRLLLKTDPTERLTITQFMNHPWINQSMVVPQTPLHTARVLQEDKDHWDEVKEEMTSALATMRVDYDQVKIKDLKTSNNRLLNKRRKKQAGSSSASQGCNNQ
Sequence of Dual specificity mitogen-activated protein kinase kinase 1 (Homo sapiens) (Q02750 whole entry): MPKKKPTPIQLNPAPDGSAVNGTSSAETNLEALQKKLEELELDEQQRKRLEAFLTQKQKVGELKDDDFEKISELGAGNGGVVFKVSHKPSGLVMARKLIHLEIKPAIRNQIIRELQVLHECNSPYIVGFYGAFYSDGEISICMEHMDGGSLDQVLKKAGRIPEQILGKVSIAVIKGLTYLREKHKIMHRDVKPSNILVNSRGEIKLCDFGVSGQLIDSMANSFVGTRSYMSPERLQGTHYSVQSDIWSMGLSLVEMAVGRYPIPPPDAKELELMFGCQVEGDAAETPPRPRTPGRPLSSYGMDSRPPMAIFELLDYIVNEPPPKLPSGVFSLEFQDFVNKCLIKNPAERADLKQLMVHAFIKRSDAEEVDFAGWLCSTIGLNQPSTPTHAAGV
Sequence of Serine/threonine-protein kinase 38-like (Homo sapiens) (Q9Y2H1 2-464 limits assumed): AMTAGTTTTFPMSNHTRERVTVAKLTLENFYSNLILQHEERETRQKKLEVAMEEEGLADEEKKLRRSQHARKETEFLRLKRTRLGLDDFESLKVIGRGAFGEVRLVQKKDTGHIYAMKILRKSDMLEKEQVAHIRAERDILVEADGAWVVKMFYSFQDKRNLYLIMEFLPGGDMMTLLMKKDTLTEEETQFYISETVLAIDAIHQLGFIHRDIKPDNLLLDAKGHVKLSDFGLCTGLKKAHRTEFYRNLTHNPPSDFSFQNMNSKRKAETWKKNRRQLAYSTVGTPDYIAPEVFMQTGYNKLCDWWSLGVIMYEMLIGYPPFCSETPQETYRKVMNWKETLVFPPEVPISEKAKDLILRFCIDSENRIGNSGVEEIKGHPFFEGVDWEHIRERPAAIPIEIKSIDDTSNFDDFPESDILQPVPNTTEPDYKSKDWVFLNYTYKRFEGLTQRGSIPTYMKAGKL
Sequence of Tyrosine-protein kinase Fes/Fps (Homo sapiens) (P07332 whole entry): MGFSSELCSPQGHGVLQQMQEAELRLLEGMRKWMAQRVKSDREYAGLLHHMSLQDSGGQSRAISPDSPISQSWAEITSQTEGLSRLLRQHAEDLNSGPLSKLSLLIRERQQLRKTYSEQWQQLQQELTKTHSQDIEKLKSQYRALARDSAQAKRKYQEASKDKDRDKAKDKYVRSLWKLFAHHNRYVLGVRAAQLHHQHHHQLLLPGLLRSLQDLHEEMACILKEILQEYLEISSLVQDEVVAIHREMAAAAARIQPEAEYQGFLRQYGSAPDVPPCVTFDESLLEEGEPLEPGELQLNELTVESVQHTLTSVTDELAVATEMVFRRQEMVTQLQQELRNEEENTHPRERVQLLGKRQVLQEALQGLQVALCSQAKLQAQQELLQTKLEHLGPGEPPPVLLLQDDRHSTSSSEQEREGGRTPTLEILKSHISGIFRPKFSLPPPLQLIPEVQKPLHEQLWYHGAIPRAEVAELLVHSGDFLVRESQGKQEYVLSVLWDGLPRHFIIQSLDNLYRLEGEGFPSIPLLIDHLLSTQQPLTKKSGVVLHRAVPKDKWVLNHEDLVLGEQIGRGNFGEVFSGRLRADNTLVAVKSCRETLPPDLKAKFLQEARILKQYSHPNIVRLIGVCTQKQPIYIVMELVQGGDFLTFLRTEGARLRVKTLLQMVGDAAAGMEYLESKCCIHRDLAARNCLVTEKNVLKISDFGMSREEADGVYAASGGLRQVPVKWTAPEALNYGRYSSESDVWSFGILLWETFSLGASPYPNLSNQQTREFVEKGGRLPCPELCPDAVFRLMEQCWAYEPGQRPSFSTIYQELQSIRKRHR
Sequence of Tyrosine-protein kinase FRK (Homo sapiens) (P42685 whole entry): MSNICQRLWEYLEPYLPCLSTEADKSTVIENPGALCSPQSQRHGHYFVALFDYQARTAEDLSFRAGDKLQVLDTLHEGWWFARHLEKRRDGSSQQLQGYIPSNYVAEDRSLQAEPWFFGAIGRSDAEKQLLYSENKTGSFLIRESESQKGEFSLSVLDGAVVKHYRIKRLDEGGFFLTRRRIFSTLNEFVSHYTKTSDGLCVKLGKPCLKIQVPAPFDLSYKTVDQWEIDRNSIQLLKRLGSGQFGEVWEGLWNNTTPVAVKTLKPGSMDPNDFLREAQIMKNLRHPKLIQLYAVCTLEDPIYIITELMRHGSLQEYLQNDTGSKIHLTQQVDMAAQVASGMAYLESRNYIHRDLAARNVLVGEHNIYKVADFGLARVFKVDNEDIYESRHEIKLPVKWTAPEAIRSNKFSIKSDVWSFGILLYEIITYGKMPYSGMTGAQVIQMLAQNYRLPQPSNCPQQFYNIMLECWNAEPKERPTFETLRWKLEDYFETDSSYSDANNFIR
Sequence of Ephrin type-A receptor 7 (Homo sapiens) (Q15375 28-998 limits assumed): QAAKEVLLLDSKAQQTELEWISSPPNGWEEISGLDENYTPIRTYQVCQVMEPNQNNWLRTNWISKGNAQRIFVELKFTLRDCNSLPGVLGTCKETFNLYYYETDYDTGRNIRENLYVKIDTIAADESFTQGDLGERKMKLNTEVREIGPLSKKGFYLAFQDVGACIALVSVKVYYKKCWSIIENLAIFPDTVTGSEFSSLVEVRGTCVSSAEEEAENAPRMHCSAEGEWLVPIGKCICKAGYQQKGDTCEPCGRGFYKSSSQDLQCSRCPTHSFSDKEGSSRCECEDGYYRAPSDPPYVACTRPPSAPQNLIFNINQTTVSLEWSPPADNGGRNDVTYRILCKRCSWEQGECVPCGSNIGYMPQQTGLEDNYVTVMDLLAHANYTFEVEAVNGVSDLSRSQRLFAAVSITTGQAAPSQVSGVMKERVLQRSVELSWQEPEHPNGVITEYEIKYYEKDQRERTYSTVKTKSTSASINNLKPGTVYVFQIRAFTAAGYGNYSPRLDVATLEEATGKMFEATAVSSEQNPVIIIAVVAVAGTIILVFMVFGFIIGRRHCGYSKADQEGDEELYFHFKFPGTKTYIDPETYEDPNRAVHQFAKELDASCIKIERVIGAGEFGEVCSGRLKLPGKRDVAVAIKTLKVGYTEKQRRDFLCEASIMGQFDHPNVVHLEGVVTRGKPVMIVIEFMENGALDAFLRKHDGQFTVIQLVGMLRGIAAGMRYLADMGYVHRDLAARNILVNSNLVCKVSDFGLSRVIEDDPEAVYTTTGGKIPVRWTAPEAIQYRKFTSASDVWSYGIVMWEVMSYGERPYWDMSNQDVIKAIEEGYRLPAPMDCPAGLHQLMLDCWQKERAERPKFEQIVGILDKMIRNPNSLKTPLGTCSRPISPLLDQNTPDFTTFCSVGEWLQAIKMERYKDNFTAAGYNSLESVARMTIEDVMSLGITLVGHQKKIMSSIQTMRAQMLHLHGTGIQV
Sequence of Serine/threonine-protein kinase VRK2 (Homo sapiens) (Q86Y07 whole entry): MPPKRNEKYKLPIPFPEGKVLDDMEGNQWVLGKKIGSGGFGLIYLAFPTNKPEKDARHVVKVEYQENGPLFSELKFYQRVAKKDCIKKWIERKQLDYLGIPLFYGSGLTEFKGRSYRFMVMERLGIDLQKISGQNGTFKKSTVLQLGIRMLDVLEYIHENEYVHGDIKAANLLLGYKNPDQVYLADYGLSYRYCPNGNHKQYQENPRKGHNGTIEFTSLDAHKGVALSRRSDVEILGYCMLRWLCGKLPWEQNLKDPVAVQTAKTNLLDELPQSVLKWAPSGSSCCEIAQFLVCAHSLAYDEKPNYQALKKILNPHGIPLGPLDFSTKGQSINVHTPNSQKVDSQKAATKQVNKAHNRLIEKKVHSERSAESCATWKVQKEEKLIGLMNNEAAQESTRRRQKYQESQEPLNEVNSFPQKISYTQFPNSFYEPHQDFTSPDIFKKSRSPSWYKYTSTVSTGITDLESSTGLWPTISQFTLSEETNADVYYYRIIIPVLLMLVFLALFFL

O=C(N[C@@H](C1CC1)C(F)(F)F)c1cc(-c2cnn3cc(-c4ccc(F)cc4)cnc23)cs1
fold change (FC) [1]: 0 | fold change (FC) [2]: 0.21 | fold change (FC) [3]: 0.1

CC(C)[C@H](NC(=O)c1cc(-c2cnn3cc(-c4ccc(OCCN5CCCCC5)cc4)cnc23)cs1)C(F)(F)F
inhibition [4]: 0% | inhibition [5]: 6% | inhibition [6]: 7% | fold change (FC) [7]: 0 | inhibition [8]: 13% | fold change (FC) [9]: 0.19 | fold change (FC) [10]: 0.05 | fold change (FC) [11]: 0.01

CNC(=O)c1ccccc1Oc1nc(Nc2cc(OC)c(OC)c(OC)c2)ncc1Br
fold change (FC) [12]: 0.31 | inhibition (Homo sapiens): 0% | fold change (FC) [13]: 0 | inhibition [14]: 3%
